Results taken from paper PMC8829947 (ACS Omega, 2022).
In brackets after ≈: the same amount, converted by molar mass. Read-outs that look alike come from different tables or passages of the source.

Tests used:
[1] = test system: K. pneumoniae ATCC 33495::pGDP2 (NDM-1); assay: Meropenem rescue and MIC, antimicrobial susceptibility test; type: cell-based, Klebsiella pneumoniae; settings: for MIC: Klebsiella pneumoniae; for RC in MHB, K. pneumoniae ATCC 33495::pGDP2 (NDM-1): rescue concentration at meropenem 2 μg/mL
[2] = test system: E. coli expressing blaNDM-1; assay: Meropenem rescue concentration, antimicrobial susceptibility test; type: cell-based, Escherichia coli; settings: rescue concentration at meropenem 2 μg/mL, MHB
Method in brief: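 Checkerboard broth microdilution in Mueller–Hinton broth against E. coli carrying the plasmid-borne MBL gene. Meropenem used five 2-fold dilutions and the test compound six 2-fold dilutions, within 0.5–64 μg/mL; the test compound was dissolved in water or 50% methanol. Inoculum was adjusted to OD625 0.08–0.10, then diluted 200-fold. Incubation was 20 h static at 37 °C, read at OD600. RC is the compound concentration restoring susceptibility at meropenem 2 μg/mL. ≥2 replicates.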

[3] = molecular target: IMP-7; assay: In vitro enzyme inhibition assay, purified recombinant IMP-7; type: biochemical; settings: read-out: IC50 IMP-7 - Zn; Zn2+-depleted (Chelex-100-treated) buffer
Method in brief: (§1)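 Purified recombinant enzyme at 4 nM was preincubated 5–10 min at RT with varying inhibitor concentrations. Buffer was 50 mM HEPES pH 7.5, 0.2% DMSO, 1% PEG 4000, with either 10 μM ZnSO4 or no zinc (Chelex-100-treated, 2 h, filtered). Reactions were started with nitrocefin (30 μM final, A490) or meropenem (50 μM final, A300) and followed 60 s. IC50 came from the linear portion of progress curves. Duplicates.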

[4] = molecular target: VIM-2 (Escherichia coli, UniProt Q5U7L7); assay: In vitro enzyme inhibition assay, purified recombinant VIM-2; type: biochemical
Method in brief: as §1

[5] = molecular target: NDM-1 (Klebsiella pneumoniae, UniProt C7C422); assay: In vitro enzyme inhibition assay, purified recombinant NDM-1; type: biochemical
Chain of NDM-1 (C7C422 29-270, looked up, species assumed): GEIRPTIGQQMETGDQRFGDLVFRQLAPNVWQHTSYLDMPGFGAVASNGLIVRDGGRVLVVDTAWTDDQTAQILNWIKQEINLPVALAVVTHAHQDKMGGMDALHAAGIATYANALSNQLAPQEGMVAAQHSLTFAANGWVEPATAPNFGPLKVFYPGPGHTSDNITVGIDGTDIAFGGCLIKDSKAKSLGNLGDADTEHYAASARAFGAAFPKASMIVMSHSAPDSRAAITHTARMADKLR
Method in brief: as §1

[6] = test system: E. coli; assay: MIC of single agent, antimicrobial susceptibility test; type: cell-based; settings: Escherichia coli
[7] = Zn2+ affinity by competition with colorimetric PAR assay; type: binding; settings: read-out: Kd,Zn2; PAR 100 μM, ZnSO4 10 μM, pH 7.5, 3 h at 25 °C
Method in brief: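 The test compound was titrated into Chelex-100-treated 20 mM HEPES, 100 mM NaCl, pH 7.5, containing PAR 100 μM and ZnSO4 10 μM, then incubated 3 h at 25 °C. Zn2+ displacement from PAR was read as the fall in absorbance at 492 nm. Kd was estimated from the known PAR stability constant at pH 7.4.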

[8] = test system: A. baumannii ATCC 17978::pROTO2 (NDM-1); assay: Meropenem rescue and MIC, antimicrobial susceptibility test; type: cell-based, Acinetobacter baumannii; settings: rescue concentration at meropenem 2 μg/mL
[9] = test system: E. coli BW25113 (WT); assay: Cell penetration / intracellular accumulation assay; type: cell-based, Escherichia coli; settings: 50 μM, wild-type E. coli
Method in brief: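 E. coli BW25113 (wild type) cells were incubated with the test compound at 50 μM (reference chelator at 50 or 100 μM) for 10 min at 37 °C. Cells were spun through ice-cold silicone oil (12,000g, 2 min), resuspended in water and lysed by three freeze–thaw cycles. The debris pellet was extracted with MeOH. Pooled extracts were quantified by UPLC–Q-TOF targeted MS/MS against a calibration curve. Biological and technical triplicates.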

[10] = IC50 NDM-1 + Zn, Zn2+-supplemented (10 μM) buffer
[11] = IC50 NDM-1 - Zn, Zn2+-depleted (Chelex-100-treated) buffer

CC(C)(S)C(NC[C@H](NC[C@H](N)C(=O)O)C(=O)O)C(=O)O (stereo in doubt) [Compound 15, (S)-2-(((S)-2-(((S)-2-Amino-2-carboxyethyl)amino)-2-carboxyethyl)amino)-3-mercapto-3-methylbutanoic Acid]
MIC ([1]; ATCC33495, read-out: MIC of compound (Table 3 footnote c)): 16 to 32 µg/mL | RC in MHB, NDM-1 [2]: 32 µg/mL | IC50 [3]: > 500 µM | IC50 [4]: 361 ± 29 µM | IC50 [5, 10]: 56.1 ± 2.5 µM | IC50 [5, 11]: 98.6 ± 4 µM | MIC ([6]; read-out: MIC (antimicrobial activity)): 64 µg/mL | Kd [7]: 0.0023 ± 0.0004 µM

N[C@@H](CN[C@@H](CN[C@@H](CC(=O)O)C(=O)O)C(=O)O)CSc1ccccc1 [Compound 4]
RC in MHB, A. baumannii ATCC 17978::pROTO2 (NDM-1) [8]: 8 μg/mL | RC in MHB, K. pneumoniae ATCC 33495::pGDP2 (NDM-1) [1]: 8 μg/mL | RC in MHB, NDM-1 [2]: 8 µg/mL | intracellular accumulation increase relative to AMA [9]: 1.5 fold | IC50 [3]: 32 ± 3.1 µM | IC50 [4]: 246 ± 23 µM | IC50 [5, 10]: 12.5 ± 0.8 µM | IC50 [5, 11]: 150 ± 16 µM | Kd [7]: 0.0004 ± 7e-05 µM

N[C@@H](CN[C@@H](CN[C@@H](CC(=O)O)C(=O)O)C(=O)O)CSc1ccc(O)cc1 [Compound 6, ((S)-2-(((S)-2-Amino-3-((4-hydroxyphenyl)thio)propyl)amino)-2-carboxyethyl)-L-aspartic Acid]
RC in MHB, A. baumannii ATCC 17978::pROTO2 (NDM-1) [8]: 8 μg/mL | RC in MHB, K. pneumoniae ATCC 33495::pGDP2 (NDM-1) [1]: 16 μg/mL | RC in MHB, NDM-1 [2]: 8 µg/mL | intracellular accumulation increase relative to AMA [9]: 4.5 fold | IC50 [3]: > 500 µM | IC50 [4]: 183 ± 10 µM | IC50 [5, 10]: 54 ± 4.1 µM | IC50 [5, 11]: > 500 µM | Kd [7]: 0.0078 ± 0.0034 µM

C[C@@H](O)[C@H]1C(=O)N2C(C(=O)O)=C(S[C@@H]3CN[C@H](C(=O)N(C)C)C3)[C@H](C)[C@H]12 [meropenem, reference compound]
MIC ([1]; ATCC33495, read-out: Meropenem MIC (Table 3 footnote b)): 16 to 32 µg/mL (≈ 41.7 to 83.4 µM) | intracellular accumulation ([9]; 10 min 37 °C): 43.9 nmol/10^12 CFU | MIC ([6]; read-out: MIC of meropenem against resistant E. coli): 64 µg/mL
